In ChEMBL document CHEMBL4368943 (J Med Chem, 2019):

How the values were obtained:
[1] = molecular target: T1, von Hippel-Lindau disease tumor suppressor/Estrogen receptor/Cullin-2 (Homo sapiens, UniProt P03372+P40337+Q13617); experiment: Protac activity against VHL/cullin2/ERalpha in human MCF7 cells assessed as ERalpha degradation by measuring ER protein/GADPH ratio at 100 nM after 4 hrs by Western blot analysis relative to control; assay type: cell-based
How it was run: (§1)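 MCF-7 cells (DMEM, 10% FBS, passages 3−8) exposed 4 h. Lysed in RIPA with protease inhibitors; equal protein on 10% SDS-PAGE, PVDF, anti-ERα blot. Membranes stripped and reprobed for GAPDH. ERα/GAPDH ratio normalized to DMSO = 100; DC50 from densitometry of the dose series.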

[2] = molecular target: T1, von Hippel-Lindau disease tumor suppressor/Estrogen receptor/Cullin-2; experiment: Protac activity against VHL/cullin2/ERalpha in human MCF7 cells assessed as ERalpha degradation by measuring ER protein/GADPH ratio at 1 nM after 4 hrs by Western blot analysis relative to control; assay type: cell-based; how it was run: as §1
[3] = molecular target: T1, von Hippel-Lindau disease tumor suppressor/Estrogen receptor/Cullin-2; experiment: Protac activity against VHL/cullin2/ERalpha in human MCF7 cells assessed as ERalpha degradation by measuring ER protein/GADPH ratio at 10 nM after 4 hrs by Western blot analysis relative to control; assay type: cell-based; how it was run: as §1
[4] = Binding affinity to His-TEV-tagged VHL (54 to 213 residues) (unknown origin)/Elongin B (1 to 118 residues)/Elongin C (1 to 96 residues) expressed in Escherichia coli BL21(DE3) by FP assay; set-up: species or system Homo sapiens
How it was run: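 Competitive FP. Tracer is a fluorescent VHL ligand (Kd 2.3 nM). VHL–ElonginB/C complex and tracer each at 5 nM final, preincubated. Compound in DMSO (5 µL into 95 µL) for 60 min at room temperature with shaking. Ex 485/em 530 nm. IC50 by nonlinear regression; Ki from probe KD and protein/probe concentrations. Duplicate, three independent experiments.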

T1 sequence (P03372 whole entry, looked up): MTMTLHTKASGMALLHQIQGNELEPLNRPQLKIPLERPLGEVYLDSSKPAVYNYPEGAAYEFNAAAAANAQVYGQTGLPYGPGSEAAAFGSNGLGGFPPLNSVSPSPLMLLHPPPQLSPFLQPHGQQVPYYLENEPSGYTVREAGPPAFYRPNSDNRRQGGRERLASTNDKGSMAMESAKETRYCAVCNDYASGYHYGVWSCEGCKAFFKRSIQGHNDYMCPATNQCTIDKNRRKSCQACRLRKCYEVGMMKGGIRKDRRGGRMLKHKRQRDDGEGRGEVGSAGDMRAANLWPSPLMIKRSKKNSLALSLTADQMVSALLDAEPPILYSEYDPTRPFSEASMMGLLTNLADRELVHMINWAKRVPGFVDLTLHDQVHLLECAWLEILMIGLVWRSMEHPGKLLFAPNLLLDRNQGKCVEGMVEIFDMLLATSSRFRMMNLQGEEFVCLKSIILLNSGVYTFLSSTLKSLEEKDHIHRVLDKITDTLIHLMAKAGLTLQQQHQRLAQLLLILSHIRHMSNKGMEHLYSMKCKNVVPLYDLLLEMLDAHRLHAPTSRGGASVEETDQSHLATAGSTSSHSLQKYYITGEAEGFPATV
T1 sequence (P40337 whole entry, looked up): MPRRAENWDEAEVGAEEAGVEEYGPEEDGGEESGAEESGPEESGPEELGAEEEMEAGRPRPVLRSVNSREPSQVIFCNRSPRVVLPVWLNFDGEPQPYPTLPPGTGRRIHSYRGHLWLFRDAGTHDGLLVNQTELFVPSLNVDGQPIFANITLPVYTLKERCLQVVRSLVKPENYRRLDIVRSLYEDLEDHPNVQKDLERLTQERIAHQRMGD
T1 sequence (Q13617 whole entry, looked up): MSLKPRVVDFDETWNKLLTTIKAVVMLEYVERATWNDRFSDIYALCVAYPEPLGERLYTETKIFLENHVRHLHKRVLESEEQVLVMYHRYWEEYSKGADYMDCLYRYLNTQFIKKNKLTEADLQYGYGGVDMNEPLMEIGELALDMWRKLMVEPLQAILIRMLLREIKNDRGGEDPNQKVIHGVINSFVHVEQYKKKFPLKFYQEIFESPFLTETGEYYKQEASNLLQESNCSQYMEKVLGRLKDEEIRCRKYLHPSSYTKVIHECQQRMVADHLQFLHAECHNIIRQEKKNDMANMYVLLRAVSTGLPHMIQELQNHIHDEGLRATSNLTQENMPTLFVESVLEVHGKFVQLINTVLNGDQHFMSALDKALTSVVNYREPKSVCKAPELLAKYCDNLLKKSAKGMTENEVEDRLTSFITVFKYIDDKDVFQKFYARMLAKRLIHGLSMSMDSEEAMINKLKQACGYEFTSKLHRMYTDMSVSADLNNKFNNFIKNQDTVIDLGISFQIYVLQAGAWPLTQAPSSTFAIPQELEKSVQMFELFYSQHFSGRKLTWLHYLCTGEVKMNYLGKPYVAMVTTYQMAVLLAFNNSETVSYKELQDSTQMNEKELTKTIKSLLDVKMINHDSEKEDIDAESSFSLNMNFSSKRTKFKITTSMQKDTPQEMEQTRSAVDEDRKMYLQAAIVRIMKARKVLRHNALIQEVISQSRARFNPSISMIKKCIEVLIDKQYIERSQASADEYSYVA

| SMILES | Ratio [1] | Ratio [2] | Ratio [3] | IC50 [4] [µM] |
| --- | --- | --- | --- | --- |
| CCC(=C(c1ccc(O)cc1)c1ccc(OCCN(CC)CCCCCCCC(=O)N[C@H](C(=O)N2C[C@H](O)C[C@H]2C(=O)N[C@@H](C)c2ccc(-c3scnc3C)cc2)C(C)(C)C)cc1)c1ccccc1 | 0.6 | 55 | 24 | – |
| Cc1ncsc1-c1ccc([C@H](C)NC(=O)[C@@H]2C[C@@H](O)CN2C(=O)[C@@H](NC(=O)CCCCCCCN(CCOc2ccc(C(=O)c3c(-c4ccc(O)cc4)sc4cc(O)ccc34)cc2)C2CCCC2)C(C)(C)C)cc1 | 0.1 | 75 | 0.3 | – |
| Cc1ncsc1-c1ccc([C@H](C)NC(=O)[C@@H]2C[C@@H](O)CN2C(=O)[C@@H](NC(=O)CCCCCCCN(C)CCOc2ccc(C(=O)c3c(-c4ccc(O)cc4)sc4cc(O)ccc34)cc2)C(C)(C)C)cc1 | 46 | 27 | 153 | – |
| CCC(=C(c1ccccc1)c1ccc(OCCN(CC)CCCCCCCC(=O)N[C@H](C(=O)N2C[C@H](O)C[C@H]2C(=O)N[C@@H](C)c2ccc(-c3scnc3C)cc2)C(C)(C)C)cc1)c1ccccc1 | 2.4 | 103 | 97 | – |
| Cc1ncsc1-c1ccc([C@H](C)NC(=O)[C@@H]2C[C@@H](O)CN2C(=O)[C@@H](NC(=O)CCCCCCCN(CCOc2ccc(C(=O)c3c(-c4ccc(O)cc4)sc4cc(O)ccc34)cc2)C2CC2)C(C)(C)C)cc1 | 0.1 | 20 | 0.2 | – |
| CC(=O)N[C@H](C(=O)N1C[C@H](O)C[C@H]1C(=O)N[C@@H](C)c1ccc(C2CC2)cc1)C(C)(C)C | – | – | – | 6.11 |
| CCN(CCCCCCCC(=O)N[C@H](C(=O)N1C[C@H](O)C[C@H]1C(=O)N[C@@H](C)c1ccc(-c2scnc2C)cc1)C(C)(C)C)CCOc1ccc([C@@H]2c3ccc(O)cc3CC[C@@H]2c2ccccc2)cc1 | 0.3 | 74 | 5 | – |
| C#Cc1ccc([C@H](C)NC(=O)[C@@H]2C[C@@H](O)CN2C(=O)[C@@H](NC(=O)CCCCCCCN(CC)CCOc2ccc(C(=O)c3c(-c4ccc(O)cc4)sc4cc(O)ccc34)cc2)C(C)(C)C)cc1 | 8 | 90 | 24 | – |
| CCN(CCOc1ccc(C(=O)c2c(-c3ccc(O)cc3)sc3cc(O)ccc23)cc1)CCN1CCN(CCCC(=O)N[C@H](C(=O)N2C[C@H](O)C[C@H]2C(=O)N[C@@H](C)c2ccc(-c3scnc3C)cc2)C(C)(C)C)CC1 | 24 | 208 | 50 | – |
| CCN(CCC#Cc1cnn(CC(=O)N[C@H](C(=O)N2C[C@H](O)C[C@H]2C(=O)N[C@@H](C)c2ccc(-c3scnc3C)cc2)C(C)(C)C)c1)CCOc1ccc(C(=O)c2c(-c3ccc(O)cc3)sc3cc(O)ccc23)cc1 | 24 | 139 | 45 | – |
| CCN(CCOCCOCCC(=O)N[C@H](C(=O)N1C[C@H](O)C[C@H]1C(=O)N[C@@H](C)c1ccc(-c2scnc2C)cc1)C(C)(C)C)CCOc1ccc(C(=O)c2c(-c3ccc(O)cc3)sc3cc(O)ccc23)cc1 | 1.7 | 183 | 2.4 | – |
| CCN(CCCCCCCC(=O)N[C@H](C(=O)N1C[C@H](O)C[C@H]1C(=O)NCc1ccc(-c2scnc2C)cc1)C(C)(C)C)CCOc1ccc(C(=O)c2c(-c3ccc(O)cc3)sc3cc(O)ccc23)cc1 | 62 | 79 | 71 | – |
| Cc1ncsc1-c1ccc([C@H](C)NC(=O)[C@@H]2C[C@@H](O)CN2C(=O)[C@@H](NC(=O)CCCCCCCN(CCOc2ccc(C(=O)c3c(-c4ccc(O)cc4)sc4cc(O)ccc34)cc2)C2CCCCC2)C(C)(C)C)cc1 | 0.1 | 68 | 0.6 | – |
| CCN(CCCC(=O)N[C@H](C(=O)N1C[C@H](O)C[C@H]1C(=O)N[C@@H](C)c1ccc(-c2scnc2C)cc1)C(C)(C)C)CCOc1ccc(C(=O)c2c(-c3ccc(O)cc3)sc3cc(O)ccc23)cc1 | 135 | 63 | 139 | – |
| CCN(CCCCCCCC(=O)N[C@H](C(=O)N1C[C@H](O)C[C@H]1C(=O)N[C@@H](C)c1ccc(C(C)C)cc1)C(C)(C)C)CCOc1ccc(C(=O)c2c(-c3ccc(O)cc3)sc3cc(O)ccc23)cc1 | 78 | 138 | 109 | – |
| CCN(CCCCc1cnn(CC(=O)N[C@H](C(=O)N2C[C@H](O)C[C@H]2C(=O)N[C@@H](C)c2ccc(-c3scnc3C)cc2)C(C)(C)C)c1)CCOc1ccc(C(=O)c2c(-c3ccc(O)cc3)sc3cc(O)ccc23)cc1 | 12 | 99 | 20 | – |
| Cc1ncsc1-c1ccc([C@H](C)NC(=O)[C@@H]2C[C@@H](O)CN2C(=O)[C@@H](NC(=O)CCCCCCCN(CCOc2ccc(C(=O)c3c(-c4ccc(O)cc4)sc4cc(O)ccc34)cc2)C(C)(C)C)C(C)(C)C)cc1 | 0 | 21 | 0.2 | – |

| SMILES | Ratio [1] | Ratio [2] | Ratio [3] | IC50 [4] [µM] |
| --- | --- | --- | --- | --- |
| CCN(CCCCCCCCCC(=O)N[C@H](C(=O)N1C[C@H](O)C[C@H]1C(=O)N[C@@H](C)c1ccc(-c2scnc2C)cc1)C(C)(C)C)CCOc1ccc(C(=O)c2c(-c3ccc(O)cc3)sc3cc(O)ccc23)cc1 | 0.3 | 25 | 0.4 | – |
| CCN(CCCCCCCC(=O)N[C@H](C(=O)N1C[C@H](O)C[C@H]1C(=O)N[C@@H](C)c1ccc(Cl)cc1)C(C)(C)C)CCOc1ccc(C(=O)c2c(-c3ccc(O)cc3)sc3cc(O)ccc23)cc1 | 79 | 99 | 87 | – |
| CCN(CCCCCC(=O)N[C@H](C(=O)N1C[C@H](O)C[C@H]1C(=O)N[C@@H](C)c1ccc(-c2scnc2C)cc1)C(C)(C)C)CCOc1ccc(C(=O)c2c(-c3ccc(O)cc3)sc3cc(O)ccc23)cc1 | 12 | 26 | 66 | – |
| CCN(CCCCCCCC(=O)N[C@H](C(=O)N1C[C@H](O)C[C@H]1C(=O)N[C@@H](C)c1ccc(-c2scnc2C)cc1)C(C)(C)C)CCOc1ccc(Cn2c(-c3ccc(O)cc3)c(C)c3cc(O)ccc32)cc1 | 0.2 | 74 | 10 | – |
| CCN(CCCCCCC(=O)N[C@H](C(=O)N1C[C@H](O)C[C@H]1C(=O)N[C@@H](C)c1ccc(-c2scnc2C)cc1)C(C)(C)C)CCOc1ccc(C(=O)c2c(-c3ccc(O)cc3)sc3cc(O)ccc23)cc1 | 6 | 32 | 8 | – |
| CCN(CCCCCCCC(=O)N[C@H](C(=O)N1C[C@H](O)C[C@H]1C(=O)N[C@@H](C)c1ccc(C2CC2)cc1)C(C)(C)C)CCOc1ccc(C(=O)c2c(-c3ccc(O)cc3)sc3cc(O)ccc23)cc1 | 70 | 130 | 75 | – |
| CCN(CCCCC(=O)N[C@H](C(=O)N1C[C@H](O)C[C@H]1C(=O)N[C@@H](C)c1ccc(-c2scnc2C)cc1)C(C)(C)C)CCOc1ccc(C(=O)c2c(-c3ccc(O)cc3)sc3cc(O)ccc23)cc1 | 92 | 90 | 129 | – |
| Cc1ncsc1-c1ccc([C@H](C)NC(=O)[C@@H]2C[C@@H](O)CN2C(=O)[C@@H](NC(=O)CCCCCCCN(CCOc2ccc(C(=O)c3c(-c4ccc(O)cc4)sc4cc(O)ccc34)cc2)C2CCC2)C(C)(C)C)cc1 | 0.1 | 15 | 4 | – |
| CCN(CCCC#Cc1cnn(CCC(=O)N[C@H](C(=O)N2C[C@H](O)C[C@H]2C(=O)N[C@@H](C)c2ccc(-c3scnc3C)cc2)C(C)(C)C)c1)CCOc1ccc(C(=O)c2c(-c3ccc(O)cc3)sc3cc(O)ccc23)cc1 | 0.4 | 70 | 0.5 | – |
| CCN(CCCCCCCC(=O)N[C@H](C(=O)N1C[C@H](O)C[C@H]1C(=O)N[C@@H](C)c1ccc(C#N)cc1)C(C)(C)C)CCOc1ccc(C(=O)c2c(-c3ccc(O)cc3)sc3cc(O)ccc23)cc1 | 80 | 110 | 86 | – |
| Cc1ncsc1-c1ccc([C@H](C)NC(=O)[C@@H]2C[C@@H](O)CN2C(=O)[C@@H](NC(=O)CCCCCCCN(CCOc2ccc(C(=O)c3c(-c4ccc(O)cc4)sc4cc(O)ccc34)cc2)CC2CCC2)C(C)(C)C)cc1 | 0.2 | 76 | 1.3 | – |
| CCN(CCOc1ccc(C(=O)c2c(-c3ccc(O)cc3)sc3cc(O)ccc23)cc1)CCC1CCN(CCCC(=O)N[C@H](C(=O)N2C[C@H](O)C[C@H]2C(=O)N[C@@H](C)c2ccc(-c3scnc3C)cc2)C(C)(C)C)CC1 | 98 | 227 | 91 | – |
| CCN(CCOCCOCC(=O)N[C@H](C(=O)N1C[C@H](O)C[C@H]1C(=O)N[C@@H](C)c1ccc(-c2scnc2C)cc1)C(C)(C)C)CCOc1ccc(C(=O)c2c(-c3ccc(O)cc3)sc3cc(O)ccc23)cc1 | 0.4 | 94 | 0.4 | – |
| CCN(CCCCCCCC(=O)N[C@H](C(=O)N1C[C@H](O)C[C@H]1C(=O)N[C@@H](C)c1ccc(C(C)(C)C)cc1)C(C)(C)C)CCOc1ccc(C(=O)c2c(-c3ccc(O)cc3)sc3cc(O)ccc23)cc1 | 80 | 136 | 112 | – |
| Cc1ncsc1-c1ccc([C@H](C)NC(=O)[C@@H]2C[C@@H](O)CN2C(=O)[C@@H](NC(=O)CCCCCCCN(CCOc2ccc(C(=O)c3c(-c4ccc(O)cc4)sc4cc(O)ccc34)cc2)C(C)C)C(C)(C)C)cc1 | 0.2 | 28 | 0.5 | – |
| CCN(CCCCCCCCC(=O)N[C@H](C(=O)N1C[C@H](O)C[C@H]1C(=O)N[C@@H](C)c1ccc(-c2scnc2C)cc1)C(C)(C)C)CCOc1ccc(C(=O)c2c(-c3ccc(O)cc3)sc3cc(O)ccc23)cc1 | 3 | 23 | 7 | – |
